Screening results deposited in PubChem by Sanford-Burnham Center for Chemical Genomics.
The list is not random: actives were taken first. Their share in the collection is about 1.1%.
PMI activator: activators of human phosphomannose isomerase; P34949; purified human PMI, coupled resazurin fluorescence, 20 min; stronger effect = higher value; 1 = vehicle control, 0 substrate-free wells; activation factor at 20 µM; 190,000 compounds, 0.005% hits;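 active = activation factor of 2 or more at 20 µM, relative to plate controls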
Target sequence (P34949 whole entry, looked up): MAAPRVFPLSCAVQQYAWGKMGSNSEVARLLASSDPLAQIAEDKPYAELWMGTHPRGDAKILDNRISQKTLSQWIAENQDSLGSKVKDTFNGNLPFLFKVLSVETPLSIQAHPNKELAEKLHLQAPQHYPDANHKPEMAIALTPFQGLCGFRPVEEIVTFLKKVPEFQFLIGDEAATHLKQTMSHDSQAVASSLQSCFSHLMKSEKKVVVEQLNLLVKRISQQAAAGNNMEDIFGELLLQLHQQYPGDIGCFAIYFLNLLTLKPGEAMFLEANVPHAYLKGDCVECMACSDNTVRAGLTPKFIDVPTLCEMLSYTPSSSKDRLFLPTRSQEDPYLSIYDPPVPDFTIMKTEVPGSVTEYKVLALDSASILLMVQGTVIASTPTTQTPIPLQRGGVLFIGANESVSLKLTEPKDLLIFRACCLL
PMI act hi M6P: PMI (human) activation, high substrate | P34949 | coupled PMI enzyme assay, resazurin fluorescence, 20 min; stronger effect = higher value; 1 = untreated enzyme, 0 = substrate-free blank | activation factor at 20 µM | 190,000 compounds, 0.34% hits;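 active = activation factor of 2 or more at 20 µM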
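Test system: human PMI in coupled enzyme assay; Input: PMI at 15 ng/mL final; Medium: HEPES buffer, pH 7.4; Schedule: 20 min incubation at room temperature; Technique: resorufin fluorescence at Ex 544/Em 590 nm; Compound: 20 µM single dose; Probe or stimulus: Near-saturating mannose-6-phosphate, 1.0 mM.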
G6PDH counter: L. mesenteroides G6PDH inhibition counter-screen; Purified L. mesenteroides G6PDH, diaphorase/resazurin coupled fluorescence, 45 min; inhibition, % at 5 µM; 200,000 compounds, 0.12% hits; AID 1020; in the data active = inhibition above about 50%
Diaphorase inh: counter-screen for diaphorase-based assays: diaphorase inhibitors and chemical oxidizers; diaphorase resazurin-to-resorufin fluorescence, NADH, 16 min; bacterial (C. kluyveri) enzyme, not human; AID 1217; inhibition, % at 20 µM; 190,000 compounds, 0.69% hits;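 active = primary screen inhibition at 20 µM above a set limit, cut at about 50% in these data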;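 note: plate controls were DMSO with full reaction for no effect and wells lacking NADH for full effect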
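System: Bacterial diaphorase enzyme (C. kluyveri) | Incubation: 16-min room-temperature incubation before reading | Benchmarks: No-NADH positive control and DMSO neutral control | Measured by: Resorufin fluorescence 544/590 nm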
Diaph act CS: diaphorase activation or chemical reduction counter-screen; 190,000 compounds, 0.005% hits; activation factor at 20 µM; Diaphorase/resazurin coupled assay, resorufin fluorescence, 16 min; stronger effect = higher value; 1 = vehicle wells, 0 = NADH-free wells;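 active = diaphorase activity raised at least twofold by the compound at 20 µM; inactive = activation factor below 2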
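Material: Purified diaphorase enzyme from Clostridium kluyveri | Buffer or medium: 50 mM HEPES pH 7.4 with 4.542 mM MgCl2, 0.005% Tween 20 | Times: 16 min enzyme reaction, ambient temperature | Signal: Red resorufin fluorescence at 544/590 nm excitation/emission | Measure: Increased resorufin signal from activators or reducing compounds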
Starred values were filed as active, the others as inactive; · = no result given.

SMILES	PMI activator	PMI act hi M6P	G6PDH counter	Diaphorase inh	Diaph act CS
CC1(CC(=O)Nc2ccccc2)NC(=S)N(c2ccccc2)N1 (stereo unspecified)	1.3	1.1	-1.8	13.8	0.9
O=C(O[C@@H]1Cc2c(O)cc(O)cc2O[C@@H]1c1cc(O)c(O)c(O)c1)c1cc(O)c(O)c(O)c1	0.3	0.7	5.4	74.1*	0.3
COc1cccc2c1C(=O)C=C(C)C2=O	1	0.5	54.2*	0.0	1
N=C1C=CC=C2C1=NC1(CCCCC1)N2O	0.3	0.3	-23.5	64.1*	0.4
Cc1[nH]c(=S)c(C#N)c(-c2ccco2)c1C(=O)N(C)C	0.9	0.7	2.1	20.7	0.8
O=C(O)c1cccc(N2C(=O)/C(=C/c3ccc(SCc4ccc(Cl)cc4)o3)SC2=S)c1	0.3	0.3	20.8	62.0*	0.4
O=C(O)c1ccc(/C=N/Nc2cccc(C(F)(F)F)c2)cc1	1.4	1.3	3.0	12.8	0.9
O=C1CCN(S(=O)(=O)c2cccs2)c2ccc(C(F)(F)F)cc2N1	1.1	1	10.6	1.8	1
CCOc1cc(/C=N/Nc2ccccc2Cl)ccc1OCC(=O)O	1.9	3.1*	-3.2	-2.5	1
NNc1ccccc1C(F)(F)F	2*	3.1*	-6.6	6.5	0.9
NC(=O)Cn1cc(C(=O)COc2ccccc2)c2ccccc21	1	1.1	5.4	7.6	0.9
CCOc1cc(/C=N/Nc2nc(Nc3ccccc3)nc(N3CCCCC3)n2)ccc1OCC(=O)O	1.1	1.1	-1.9	7.3	0.9
O=c1[nH]c(/C=C2\C=Nc3ccccc32)c(O)n1Cc1ccccc1F	0.8	0.8	5.7	69.3*	0.3
O=[N+]([O-])c1ccc(S(=O)(=O)N(CCCN2CCOCC2)Cc2cccs2)cc1	1.2	1.2	0.1	11.1	0.9
Cc1nc2ccc(NC(=O)N(C(C)C)C(C)C)cc2s1	1	0.9	14.9	13.0	0.9
Cc1cc(C)cc(Nc2cc(=O)n(C3CCCCC3)c(=O)[nH]2)c1	0.9	0.8	2.2	16.9	0.8
CCOC(=O)c1c(C)oc2c1c(C=NCCO)c(O)c1ccccc12	0.2	0.2	56.9*	81.5*	0.2
CC1=NN2C(=N)/C(=C\c3ccc(SCc4ccccc4)o3)C(=O)N=C2S1	0.5	0.6	-0.2	9.3	0.9
COc1ccccc1N(C1=NCCCS1)S(=O)(=O)c1ccc(C(C)(C)C)cc1	0.9	1	14.9	26.2	0.7
O=C(NNc1cc(Br)c(O)c(Br)c1)c1ccccc1	1.6	2*	4.9	24.7	0.8
CCOc1cc(S(=O)(=O)n2ccnc2)ccc1Cl	1.1	1	-7.4	4.1	1
CCc1ccc(/C(C)=N\Nc2ccc([N+](=O)[O-])cc2)cc1	0.8	0.8	4.4	24.3	0.8
Cc1ccc(-c2c3c([nH]c(=S)c2C#N)CCCC3)o1	1	0.8	19.5	50.6*	0.5
COc1cc(/C=C2\SC(=S)N(Nc3ccccc3)C2=O)ccc1O	0.8	0.8	-15.9	16.1	0.8
Cc1ccccc1-n1c(SC/C(O)=C(\C#N)c2nc3ccccc3[nH]2)nnc1-c1ccncc1	0.9	0.8	-0.7	42.8	0.6
SMILES	PMI activator	PMI act hi M6P	G6PDH counter	Diaphorase inh	Diaph act CS
CCOC(=O)C1(CCCc2ccccc2)CCN(C(=O)C2CCCN(C(N)=O)C2)CC1 (stereo unspecified)	0.9	1	5.5	3.2	1
COc1cccc(C2C=C(Nc3ccccc3)C(=O)N2c2ccccc2)c1 (stereo unspecified)	1.7	2.2*	2.6	1.9	1
Cc1ccc(NC2=C/C(=N/S(=O)(=O)c3cccs3)c3ccccc3C2=O)cc1	1	0.5	50.4*	15.6	0.8
Oc1ccc2ccccc2c1CNc1cnc2ccccc2c1	0.5	0.6	25.4	59.6*	0.4
CC(SCc1ccccc1)C(=O)N/N=C/c1cc2c(cc1Br)OCO2 (stereo unspecified)	0.8	0.8	14.2	50.9*	0.5
COc1ccc(C(=O)/C=C2\NCC3c4ccccc4CCN3C2=O)cc1 (stereo unspecified)	1.5	2.4*	8.3	-0.8	1
Nc1cc(N)cc(C(=O)OCC(=O)Nc2cc(S(=O)(=O)N3CCCCC3)ccc2Cl)c1	1	0.8	4.3	8.8	0.9
c1ccc2c(c1)[nH]c1c(N3CCOCC3)ncnc12	0.9	0.9	-13.7	2.5	1
CCOc1cc(/C=N/Nc2cccc(C(=O)O)c2)ccc1OC(=O)c1ccccc1	1.6	2.3*	7.6	25.6	0.7
O=C(COC(=O)c1ccc2c(c1[N+](=O)[O-])C(=O)c1ccccc1C2=O)NC1CC1	1.3	0.9	55.3*	27.3	0.7
O=C(NCCCN1CCOCC1)c1sc2ccccc2c1Cl	0.9	0.9	14.2	20.5	0.8
Nc1cc2nsnc2cc1Br	0.4	0.5	57.8*	40.9	0.6
COc1ccc(C(=O)NCC(=O)OCC(=O)Nc2sccc2C#N)cc1OC	0.9	0.8	12.1	22.2	0.8
Cc1ccc(-n2c(=S)[nH]c3c(oc4ccccc43)c2=O)cc1C	0.9	1	7.9	62.3*	0.4
Cc1noc(NS(=O)(=O)c2ccc(NC(=O)CSc3nnc4c(n3)[nH]c3ccccc34)cc2)c1C	0.9	0.9	-1.9	64.9*	0.4
COc1cccc(CNC23CC4CC(CC(C4)C2)C3)c1OCc1ccccc1	0.9	0.9	1.8	8.4	0.9
O=C(Oc1ccc(Cl)c2cccnc12)c1cccc([N+](=O)[O-])c1	0.8	0.8	13.2	24.7	0.8
C/C(=N/NC(=O)c1cc(O)c(O)c(O)c1)c1ccc([N+](=O)[O-])cc1	0.4	0.7	8.6	75.2*	0.2
C=CCNC(=O)CN1C(=O)C2C3c4ccccc4C(c4ccccc43)C2C1=O (stereo unspecified)	1.2	1.1	2.6	-14.5	1.1
c1ccc(N2CCN(Cc3ccnc4ccccc34)CC2)cc1	1.5	2*	1.1	11.2	0.9
Cc1cccc2sc(NNC(=O)c3ccc(S(=O)(=O)N4CCCC(C)C4)cc3)nc12 (stereo unspecified)	1.1	1.2	10.7	13.6	0.9
O=C(CSc1ccc(F)cc1)NCCSc1ccccc1	0.9	0.9	5.7	14.0	0.9
